Experimental findings from ChEMBL document CHEMBL3758131, “Towards new 5-HT7 antagonists among arylsulfonamide derivatives of (aryloxy)ethyl-alkyl amines: Multiobjective based design, synthesis, and antidepressant and anxiolytic properties” (Eur J Med Chem, 2016) are described below.

Series [1] relates to Mus musculus. The series can be described thus: Antidepressant activity in C57BL/6J mouse assessed as average force at 5 mg/kg, ip measured over 6 mins by tail suspension test (reference value: 0.281 +/- 0.018 to 0.359 +/- 0.027 N). It is filed as functional.
In series [2] the test system is Mus musculus. Briefly: Antidepressant activity in C57BL/6J mouse assessed as number of events at 0.625 mg/kg, ip measured over 6 mins by tail suspension test (reference value: 1325.1 +/- 77.8 to 1773.4 +/- 109.9). It counts as functional.
The test system of series [3] is Mus musculus. Briefly: Antidepressant activity in C57BL/6J mouse assessed as immobility time at […] mg/kg, ip measured over 6 mins by tail suspension test (reference value: 160.7 +/- 12 to 170.6 +/- 9 sec). It counts as functional.
Series [4] concerns Rattus norvegicus. Briefly: Antidepressant activity in ip dosed Wistar rat assessed as reduction in immobility time of rat by forced swim test. It is filed as functional. Conditions: read-out: MED. In short, it runs like this:
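Male Wistar rats (220-250 g), ip injection 30 min before test. Day 1: 15-min pre-swim in a cylinder with 15 cm of water at 25 °C, then drying under a lamp. Next day: total immobility recorded over the whole 5-min test, with fresh water for each rat.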

Series [5] is filed under the species Homo sapiens. The series can be described thus: Selectivity index ratio of Ki for human 5-HT1A receptor to Ki for human 5-HT7B.
For series [6], the target named is 5-hydroxytryptamine receptor 7 (Homo sapiens, UniProt P34969). The series can be described thus: Antagonist activity at human 5-HT7B receptor expressed in HEK293 cells assessed as inhibition of 5-CT-induced cAMP production after 30 mins by TR-FRET assay. It is filed as functional, cell-based. The gist of the method:
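HEK293 cells stably expressing human 5-HT7b, grown in DMEM with 10% dialyzed FBS and G418, then resuspended in HBSS with 5 mM HEPES, 0.5 mM IBMX and 0.1% BSA. 450 cells per well were incubated 30 min at room temperature with compound and 6.2 nM 5-CT. After lysis, cAMP was read by LANCE TR-FRET after 1 h. Triplicate, 8 concentrations (10^-11–10^-4 M). Kb = IC50/(1+A/EC50).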

Series [7] deals with Mus musculus. Briefly: Toxicity in ip dosed Albino Swiss mouse assessed as effect on spontaneous locomotory activity at MED measured over 2 to 6 mins. Conditions: in vivo.

Each structure is given as a SMILES string.

Sequence of 5-hydroxytryptamine receptor 7 (P34969 whole entry): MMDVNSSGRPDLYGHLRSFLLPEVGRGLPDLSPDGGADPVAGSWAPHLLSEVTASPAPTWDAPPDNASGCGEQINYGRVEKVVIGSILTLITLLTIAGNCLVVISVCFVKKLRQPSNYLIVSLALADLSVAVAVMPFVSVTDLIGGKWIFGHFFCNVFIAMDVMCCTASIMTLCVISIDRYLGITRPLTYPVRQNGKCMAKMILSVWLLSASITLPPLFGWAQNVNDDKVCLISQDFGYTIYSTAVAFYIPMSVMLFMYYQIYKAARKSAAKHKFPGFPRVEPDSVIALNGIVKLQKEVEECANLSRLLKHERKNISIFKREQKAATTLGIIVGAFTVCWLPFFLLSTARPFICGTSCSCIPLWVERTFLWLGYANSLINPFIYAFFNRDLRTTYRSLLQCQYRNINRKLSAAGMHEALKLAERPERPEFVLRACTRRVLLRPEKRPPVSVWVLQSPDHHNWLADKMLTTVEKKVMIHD

One may read the Kb as the affinity of an antagonist, worked out from how it opposes an agonist. Regarding `O=S(=O)(NC1CCN(CCOc2ccccc2C2CCCC2)CC1)c1cccc(F)c1`, the Activity in series [1] is 0.426 N; in series [2] it was 1446.8; in series [7], “Non-toxic”. In addition, the Time in series [3] was determined as 192.5 s. The minimal effective dose in series [4] was determined as 1.25 mg/kg. Further, the Ratio Ki in series [5] turned out to be 31. Further, the Kb in series [6] was 85 nM.
